In the library only some 3.5% were active in any assay of this set; here they are far more common.
MrgX1 ag: activates human MrgX1 receptor signaling; B-score at 10 µM; Q96LB2; 310,000 compounds, 0.44% hits; MrgX1-HEK293 cells, Fluo-4 calcium fluorescence, agonist mode; active compounds read high;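 active means calcium response B-score plate-corrected fluorescence ratio at least 3 library SD, with starting fluorescence B-score inside 5 SD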
Target sequence (Q96LB2 whole entry, looked up): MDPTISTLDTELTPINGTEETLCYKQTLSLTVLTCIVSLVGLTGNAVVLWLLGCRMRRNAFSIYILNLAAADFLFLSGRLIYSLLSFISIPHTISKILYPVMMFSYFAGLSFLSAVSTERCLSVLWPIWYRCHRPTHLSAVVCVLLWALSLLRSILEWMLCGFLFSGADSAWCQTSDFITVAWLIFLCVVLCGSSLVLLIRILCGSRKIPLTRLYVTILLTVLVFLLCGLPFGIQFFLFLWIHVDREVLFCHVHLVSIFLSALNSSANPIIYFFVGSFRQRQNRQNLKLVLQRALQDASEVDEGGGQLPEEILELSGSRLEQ
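System: HEK293 cells stably expressing human MrgX1 receptor; Dosing: test compound in the initial addition of three; Schedule: overnight plating, then 30 min 37 °C plus 30 min room-temperature dye loading; Detection: kinetic calcium dye fluorescence, Fluo-4 NW; Controls: per-plate positive and negative controls for Z′ factor.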
RGS4 block: inhibitors of human RGS4. HEK293 M3R/RGS4 inducible, Fluo-4 calcium flux; active compounds read high; triggered by carbachol at its EC20. B-score at 10 µM. 310,000 compounds, 0.45% hits;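 active means B-score, a plate-corrected calcium signal, over three deviations above library mean, with baseline fluorescence within five deviations of library mean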;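 further: RGS4 expression induced by doxycycline in cells with stable M3 receptor; B-score is computed from the integrated fluorescence ratio over baseline after carbachol; higher B-score means a larger calcium signal and so more RGS4 inhibition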
Target sequence (P49798 whole entry, looked up): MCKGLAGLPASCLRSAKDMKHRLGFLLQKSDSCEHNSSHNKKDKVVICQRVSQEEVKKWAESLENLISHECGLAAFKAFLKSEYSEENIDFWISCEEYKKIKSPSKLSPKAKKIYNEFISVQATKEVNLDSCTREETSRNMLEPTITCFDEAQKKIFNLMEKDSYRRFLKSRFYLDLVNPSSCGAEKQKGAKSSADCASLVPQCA
MrgX1 antagonist: human MrgX1 receptor antagonism, primary screen | Q96LB2 | MRGX1-HEK293 calcium flux, Fluo-4, BAM8-22 antagonism; active compounds read low | B-score at 10 µM | 310,000 compounds, 1.3% hits;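 active means calcium-response B-score plate-corrected more than 3 library SD below zero, starting fluorescence within 5 deviations, no agonist response on first addition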;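 further: peak minus trough fluorescence over baseline after final BAM8-22 challenge near maximal dose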
MrgX1 allo act: human MrgX1 positive allosteric modulation, primary screen; Q96LB2; MrgX1-HEK293, Fluo-4 calcium flux, FDSS; active compounds read high; B-score at 10 µM; 310,000 compounds, 0.63% hits; AID 588675;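 active means plate-corrected calcium response at least 3 library SD above typical, normal starting fluorescence, not activating the receptor alone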;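 further: compound read alongside a low EC10 to EC30 dose of BAM8-22 agonist; peak minus trough fluorescence over baseline measured at the second addition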
RGS4 act: RGS4 potentiation or activation; 310,000 compounds, 0.92% hits; B-score at 10 µM; HEK293 M3R/inducible RGS4, carbachol calcium flux Fluo4; active compounds read low;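 active means B-score of the integrated calcium signal more than 4 SD below the library mean, with starting fluorescence not abnormally high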;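 further: negative B-score means reduced calcium response which marks RGS4 activation or potentiation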
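test system = M3R-expressing HEK293 line, RGS4 induced by doxycycline | probe or stimulus = carbachol at ECmax as muscarinic agonist stimulus | timing = dye loading 30 min 37 °C, buffer rest 30 min RT | signal = calcium dye Fluo4 fluorescence | evaluation = B score from integrated fluorescence ratio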
MrgX1 antag conf: human MrgX1 receptor antagonism, re-confirmation screen | shares compounds with MrgX1 antagonist | MrgX1-HEK293, BAM8-22 calcium flux, Fluo-4; active compounds read low | remaining BAM8-22 calcium response % of control (active compounds read low), % at 10 µM | 2,300 compounds, 19% hits | AID 602420;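 active means remaining agonist calcium response no higher than 100% minus 3 SD of agonist-only control wells, with starting fluorescence near control levels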;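 further: agonist BAM8-22 given at a near maximal EC90 to ECmax level; peak minus minimum fluorescence divided by baseline after agonist addition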
HEK293 Ca flux: MrgX1 antagonist counter-screen hit in parental HEK293 cells. 4,000 compounds, 2% hits. fluorescence ratio F(max-min)/F0 at 10 µM. AID 624111. shares compounds with MrgX1 antagonist. Fluo-4 calcium fluorescence, FDSS;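 active means duplicate-averaged calcium fluorescence ratio at least three times the standard deviation of buffer wells, a nonspecific response in parental cells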
HEK293 Ca counter: counter-screen for MrgX1 allosteric activators: effect in parental HEK293 cells | shares compounds with MrgX1 antagonist | parental HEK293 calcium flux, Fluo-4 fluorescence ratio; active compounds read high | fluorescence ratio F(max-min)/F0 at 10 µM | 4,000 compounds, 0.4% hits | AID 624114;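 active means calcium fluorescence ratio, averaged over duplicates, at least 3 SD of the buffer-well ratio, meaning a nonspecific response in receptor-free cells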;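 further: untransfected parental HEK293 lacking MrgX1 used as counterscreen for MrgX1 allosteric activators; fluorescence change taken during the second addition on a kinetic imager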
HEK293 Ca cntr2: counter-screen for MrgX1 activators: effect in parental HEK293 cells | shares compounds with MrgX1 antagonist | Fluo-4 calcium fluorescence (FDSS); active compounds read high | fluorescence ratio F(max-min)/F0 at 10 µM | 4,000 compounds, 8.7% hits;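 active means calcium fluorescence ratio at least three times the spread of buffer wells, meaning a non-specific response in parental cells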
Hits are given with their value; – = inactive; · = no result shown.

SMILES	MrgX1 ag	RGS4 block	MrgX1 antagonist	MrgX1 allo act	RGS4 act	MrgX1 antag conf	HEK293 Ca flux	HEK293 Ca counter	HEK293 Ca cntr2
COc1ccc(CN2CCC(N3CC(C)OC(C)C3)CC2)c(OC)c1 (centres undefined)	–	–	-4.8	–	–	–	–	–	–
CCc1nnc(NC(=O)CSc2nnc(CCc3nc4ccccc4[nH]3)n2C)s1	–	–	–	–	–	·	·	·	·
S=c1[nH]c2ccccc2n2c(=S)[nH]nc12	–	–	–	–	–	·	·	·	·
Cc1cccc(CN2CCN(C(=S)Nc3ccccc3)CC2)c1	–	–	-5	–	–	–	–	–	–
CC1(C)Cc2nc(N3CCOCC3)c(C#N)cc2CO1	–	–	-6.1	–	–	–	–	–	–
CCc1ccc(C2CC(c3ccccc3Cl)Nc3nc(N)nn32)cc1 (centres undefined)	–	–	-5.07	–	–	–	–	–	–
Cc1ccc(NC(=O)c2ccccc2)cc1	–	–	-4.7	–	–	–	–	–	–
Cc1cccc(NC(=O)Cn2nc(C(F)(F)F)cc2C2CC2)c1	–	–	–	–	–	·	·	·	·
COc1cc(NC(=O)c2cc3ccccc3cc2O)c(OC)cc1Cl	–	–	–	–	–	·	·	·	·
FC(F)(F)c1ccc2c(c1)n(Cc1ccccc1)c1[n+]2CCCCC1	–	–	–	–	–	·	·	·	·
O=C1N(C2CCCC2)C[C@@H]2C[C@@H](c3cn[nH]c3-c3ccc(Cl)cc3)N3CCC[C@@]123	–	–	–	–	–	·	·	·	·
Cc1[nH]c2ccccc2c1SCCN	–	–	-7.5	–	–	–	–	–	–
CCc1nnc(NS(=O)(=O)c2ccc(NC(=O)C(c3ccccc3)c3ccccc3)cc2)s1	–	–	–	–	–	·	·	·	·
CC(C)(C)OC(=O)NCCCC[C@@H](C(=O)NCCCCCCCCCCC(=O)N1CCN(C(=O)OC(C)(C)C)CC1)n1cc(CCO)nn1	–	·	–	–	·	·	·	·	·
Cc1ccc(S(=O)(=O)c2nc(-c3cccs3)oc2SCC(N)=O)cc1	–	–	-7.12	–	–	–	–	–	–
CSc1cccc(NC(=O)C2CCN(S(=O)(=O)c3ccc(F)cc3)CC2)c1	–	–	–	–	–	·	·	·	·
c1ccc(-c2nc(-c3ccncc3)no2)cc1	–	–	-7.6	–	–	–	–	–	–
Nc1ccc(-c2nc3ccccc3o2)cc1	–	–	–	–	–	·	·	·	·
CCN=C(NCC)SC1CC(=O)N(c2ccccc2)C1=O (centres undefined)	–	–	-8.2	–	–	–	–	–	–
Cc1ccc(NC(=O)CCc2nnc3ccc(N4CCC(C)CC4)nn23)nc1	–	–	-7.4	–	–	–	–	–	–
Cc1cc(C(=O)N2CCN(C(c3ccccc3)c3ccccc3)CC2)no1	–	–	–	–	–	·	·	·	·
COc1ccc(-c2noc(N3CCCC(C(=O)Nc4ccc(F)cc4F)C3)n2)cc1 (centres undefined)	–	–	-4.6	–	–	–	–	–	–
Cc1nnnn1-c1ccc(CC(=O)O)cc1	–	–	-7.1	–	–	–	–	–	–
N#C/C(=C\N1CCN(Cc2ccc3c(c2)OCO3)CC1)c1nc2ccccc2s1	–	–	–	–	–	·	·	·	·
CCn1c(/C=C/c2ccc(O)c(O)c2)nc2ccccc2c1=O	–	–	-4.7	–	–	–	–	–	–
O=C(O)c1ccc(S(=O)(=O)N2CCN(c3ccccn3)CC2)cc1	–	–	–	–	–	·	·	·	·
CCC(c1nnnn1C1CCCC1)N1CCN(c2ccccc2)CC1 (centres undefined)	–	–	–	–	–	·	·	·	·

Screening results deposited in PubChem BioAssay by Johns Hopkins Ion Channel Center.
